# pKi: −log10 of the molar value. Calls of active or inactive are those of the source. No cut-off for these calls is given here.
# Key:
# [1] = species: Homo sapiens; test: Selectivity ratio of Ki for recombinant human adenosine A3 receptor expressed in CHO cell membranes to Ki for recombinant human adenosine A2B receptor expressed in CHO cell membranes; assay type: cell-based
# [2] = target: T1, Adenosine receptor A2b (Homo sapiens) (UniProt P29275); test: Binding affinity to recombinant human adenosine A2B receptor expressed in CHO cell membranes at 100 nM after 15 mins in presence of DPCPX by confocal microscopic method; assay type: cell-based
# T1 sequence (whole entry): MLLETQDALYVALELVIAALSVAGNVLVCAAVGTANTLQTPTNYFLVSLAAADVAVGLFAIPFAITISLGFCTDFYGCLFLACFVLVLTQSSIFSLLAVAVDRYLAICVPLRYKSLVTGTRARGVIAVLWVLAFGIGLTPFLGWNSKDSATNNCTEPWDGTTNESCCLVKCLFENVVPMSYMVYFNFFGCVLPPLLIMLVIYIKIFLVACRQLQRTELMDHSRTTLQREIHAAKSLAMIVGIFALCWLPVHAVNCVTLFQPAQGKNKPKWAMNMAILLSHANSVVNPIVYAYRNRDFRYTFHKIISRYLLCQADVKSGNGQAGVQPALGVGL
# How it was run: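 Live CHO cells stably expressing human A2BAR (or wild-type CHO as control) grown on chambered coverslips to about 80 % confluency. Incubated with fluorescent ligand (100 nM) for 15 min at 37°C, alone or after 30 min pre-incubation with PSB-603 (100 nM) or DPCPX (1 µM). Confocal laser scanning imaging with identical settings across conditions. Three similar experiments.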
# [3] = species: Rattus norvegicus; test: Selectivity ratio of Ki for adenosine A2A receptor in rat brain striatal membranes to Ki for recombinant rat adenosine A2B receptor expressed in CHO cell membranes; assay type: cell-based
# [4] = Selectivity ratio of Ki for recombinant human adenosine A3 receptor expressed in CHO cell membranes to Ki for recombinant mouse adenosine A2B receptor expressed in CHO cell membranes; assay type: cell-based
# [5] = target: Adenosine receptor A2a (Homo sapiens, UniProt P29274); test: Displacement of [3H]MSX-2 from recombinant human adenosine A2A receptor expressed in HEK cell membranes after 30 mins by liquid scintillation counting method
# How it was run: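 [³H]MSX-2 (1 nM) used with rat striatal or human A2A-HEK membranes, 30 min at rt. Membranes pre-incubated 10-15 min with ADA 0.12 IU/mL. Nonspecific binding defined with 10 µM CGS15943. DMSO 2.5 % final. GF/B filtration, then scintillation counting. Curves used 6-7 concentrations over 3 log units. At least three experiments, in duplicate (human) or triplicate (rat).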
# [6] = Selectivity ratio of Ki for adenosine A2A receptor in rat brain striatal membranes to Ki for recombinant mouse adenosine A2B receptor expressed in CHO cell membranes; assay type: cell-based
# [7] = Selectivity ratio of Ki for recombinant human adenosine A2A receptor expressed in HEK cell membranes to Ki for recombinant rat adenosine A2B receptor expressed in CHO cell membranes; assay type: cell-based
# [8] = Selectivity ratio of Ki for recombinant human adenosine A3 receptor expressed in CHO cell membranes to Ki for recombinant rat adenosine A2B receptor expressed in CHO cell membranes; assay type: cell-based
# [9] = species: Homo sapiens; test: Selectivity ratio of Ki for recombinant human adenosine A2A receptor expressed in HEK cell membranes to Ki for recombinant human adenosine A2B receptor expressed in CHO cell membranes; assay type: cell-based
# [10] = Selectivity ratio of Ki for recombinant human adenosine A2A receptor expressed in HEK cell membranes to Ki for recombinant mouse adenosine A2B receptor expressed in CHO cell membranes; assay type: cell-based
# [11] = target: T2, Adenosine receptor A2b (Rattus norvegicus, UniProt P29276); test: Displacement of [3H]PSB-603 from recombinant rat adenosine A2B receptor expressed in CHO cell membranes after 75 mins by liquid scintillation counting method
# T2 sequence (P29276 whole entry): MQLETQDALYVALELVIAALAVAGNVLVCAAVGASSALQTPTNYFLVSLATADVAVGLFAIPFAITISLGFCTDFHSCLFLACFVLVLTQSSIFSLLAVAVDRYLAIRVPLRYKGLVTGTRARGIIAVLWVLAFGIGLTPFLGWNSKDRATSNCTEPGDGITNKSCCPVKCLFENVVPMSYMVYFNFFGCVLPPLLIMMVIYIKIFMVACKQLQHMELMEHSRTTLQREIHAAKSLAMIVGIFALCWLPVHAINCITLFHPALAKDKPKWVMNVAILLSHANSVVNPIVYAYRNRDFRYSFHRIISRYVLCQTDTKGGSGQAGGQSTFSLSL
# How it was run: (§1)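 Membranes pre-incubated 10-15 min with ADA 0.12 IU/mL. DMSO 2.5 % final. Filtration on GF/B with ice-cold 50 mM Tris-HCl pH 7.4 containing 0.1 % BSA, then scintillation counting. Curves used 6-7 concentrations over 3 log units. At least three experiments.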
# [12] = target: T3, Adenosine receptor A1 (Homo sapiens, UniProt P30542); test: Displacement of [3H]CCPA from recombinant human adenosine A1 receptor expressed in CHO cell membranes after 90 mins by liquid scintillation counting method
# T3 sequence (P30542 whole entry): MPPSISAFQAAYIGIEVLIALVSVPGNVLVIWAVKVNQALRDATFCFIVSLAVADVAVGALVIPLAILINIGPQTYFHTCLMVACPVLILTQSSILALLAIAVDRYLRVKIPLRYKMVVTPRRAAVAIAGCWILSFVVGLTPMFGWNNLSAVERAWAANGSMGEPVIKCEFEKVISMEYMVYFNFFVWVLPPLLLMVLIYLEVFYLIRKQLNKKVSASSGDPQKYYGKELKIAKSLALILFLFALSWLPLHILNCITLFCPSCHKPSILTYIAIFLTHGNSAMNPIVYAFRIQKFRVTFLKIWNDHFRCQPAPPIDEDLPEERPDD
# How it was run: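 [³H]CCPA (1 nM) used with rat brain cortical or human A1-CHO membranes, 90 min at rt. Membranes pre-incubated 10-15 min with ADA 0.12 IU/mL. Nonspecific binding defined with 10 µM CADO. Compounds dissolved in DMSO, 2.5 % final. Filtration on GF/B filters with ice-cold Tris-HCl washes, then scintillation counting. Curves used 6-7 concentrations spanning 3 log units. At least three experiments, in duplicate (human) or triplicate (rat).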
# [13] = Selectivity ratio of Ki for recombinant human adenosine A1 receptor expressed in CHO cell membranes to Ki for recombinant rat adenosine A2B receptor expressed in CHO cell membranes; assay type: cell-based
# [14] = species: Homo sapiens; test: Selectivity ratio of Ki for recombinant human adenosine A1 receptor expressed in CHO cell membranes to Ki for recombinant human adenosine A2B receptor expressed in CHO cell membranes; assay type: cell-based
# [15] = target: T4, Adenosine receptor A2b (Homo sapiens, UniProt P29275); test: Displacement of [3H]PSB-603 from recombinant human adenosine A2B receptor expressed in CHO cell membranes after 75 mins by liquid scintillation counting method
# T4 sequence (P29275 whole entry): T1 sequence (whole entry)
# How it was run: as §1, with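 “[³H]PSB-603 (0.3 nM) used with CHO membranes expressing human, mouse or rat A2BAR, 75 min at rt. Membranes” for “Membranes”, “IU/mL. Nonspecific binding defined with 10 µM DPCPX.” for “IU/mL.”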
# Adenosine receptor A2a, sequence (P29274 whole entry): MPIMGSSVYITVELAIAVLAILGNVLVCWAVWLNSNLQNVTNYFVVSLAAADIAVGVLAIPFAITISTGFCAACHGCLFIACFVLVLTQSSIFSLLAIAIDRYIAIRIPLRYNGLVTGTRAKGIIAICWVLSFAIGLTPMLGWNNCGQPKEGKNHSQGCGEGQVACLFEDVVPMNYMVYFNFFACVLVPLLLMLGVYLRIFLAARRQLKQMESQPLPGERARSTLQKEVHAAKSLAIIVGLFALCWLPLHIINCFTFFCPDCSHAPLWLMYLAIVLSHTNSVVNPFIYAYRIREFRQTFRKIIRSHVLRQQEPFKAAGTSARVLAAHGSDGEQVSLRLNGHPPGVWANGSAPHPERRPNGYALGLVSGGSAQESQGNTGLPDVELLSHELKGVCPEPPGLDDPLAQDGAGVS
compound,measurement,setting,value
CCCn1c(=O)[nH]c2nc(-c3ccc(OCC(=O)NCCC4=C5C(C)=CC(C)=[N+]5[B-](F)(F)n5c(C)cc(C)c54)cc3)[nH]c2c1=O,Ratio Ki,[1],> 1000
same,Activity,[2],inactive
same,Ratio Ki,[3],> 150
same,Ratio Ki,[4],> 1000
same,pKi,[5],< 5.00
same,Ratio Ki,[6],> 150
same,Ratio Ki,[7],> 1000
same,Ratio Ki,[8],> 1000
same,Ratio Ki,[9],> 150
same,Ratio Ki,[10],> 1000
same,pKi,[11],9.74
same,pKi,[12],≤ 5.00
same,Ratio Ki,[13],> 1000
same,Ratio Ki,[14],> 1000
same,pKi,[15],8.74
